In ChEMBL document CHEMBL1150294, “Synthesis of indirubin-N'-glycosides and their anti-proliferative activity against human cancer cell lines” (Bioorg Med Chem, 2008):

Legend:
[1] = Antiproliferative activity against human KYSE70 cells after 96 hrs by crystal violet assay; format: functional, cell-based; details: KYSE-70, 96 h
Method in brief: (§1)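 Adherent lines from DSMZ grown in RPMI 1640 with 10% FCS plus penicillin G/streptomycin. Seeded at 1000 cells/well 24 h before dosing, with an untreated plate fixed at dosing as the time-zero reference. Compounds came from DMSO series, five concentrations at 0.1% final DMSO, eight wells each. Exposure was continuous for 96 h. Cells were glutaraldehyde-fixed, stained with 0.02% crystal violet, dye eluted in 70% ethanol, OD 570 nm. Results are corrected T/C% against time-zero.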

A-427 = assay: Antiproliferative activity against human A427 cells after 96 hrs by crystal violet assay; format: functional, cell-based; details: A-427, 96 h; method in brief: as §1
5637 [2] = assay: Antiproliferative activity against human 5637 cells after 96 hrs by crystal violet assay; format: functional, cell-based; details: Homo sapiens, 5637, 96 h; method in brief: as §1
MCF7 = assay: Antiproliferative activity against human MCF7 cells after 96 hrs by crystal violet assay; format: functional, cell-based; details: MCF7, 96 h; method in brief: as §1
5637 [3] = assay: Growth inhibition of human 5637 cells at 12.5 uM after 96 hrs by crystal violet assay; format: functional; details: Homo sapiens, 5637, 96 h; method in brief: as §1
[4] = Growth inhibition of human KYSE70 cells at 12.5 uM after 96 hrs by crystal violet assay; format: functional; details: KYSE-70, 96 h; method in brief: as §1

Structure (SMILES) | IC50 (MCF7) | IC50 [1] | IC50 (A-427) | IC50 5637 [2] | inhibition at 12.5 µM 5637 [3] | inhibition at 12.5 µM [4]
O=C(O)CCCc1ccc(N(CCCl)CCCl)cc1 [CHLORAMBUCIL] | 18.4 µM | 38.4 µM | 9.5 µM | 6.55 µM |  | 
Cc1cc(C)c2c(c1)N([C@H]1O[C@@H](C)[C@H](O)[C@@H](O)[C@H]1O)C(=O)/C2=C1\Nc2ccccc2C1=O | 6.16 µM | > 12.5 µM |  | > 12.5 µM | < 20% | < 20%
C[C@@H]1O[C@H](N2C(=O)/C(=C3\Nc4ccccc4\C3=N/O)c3ccccc32)[C@H](O)[C@H](O)[C@H]1O | 17 µM | 15.4 µM |  | 15.5 µM |  | 
Nc1ncn([C@@H]2O[C@H](CO)[C@@H](O)[C@H]2O)c(=O)n1 [AZACITIDINE] | 6.78 µM | 1.59 µM | 0.63 µM | 1.73 µM |  | 
C[C@@H]1O[C@H](N2C(=O)/C(=C3\Nc4ccccc4C3=O)c3ccccc32)[C@H](O)[C@H](O)[C@H]1O | 0.76 µM | > 12.5 µM | > 12.5 µM | > 12.5 µM |  | 
C[C@@H]1O[C@H](N2C(=O)/C(=C3\Nc4ccc(Cl)cc4C3=O)c3ccccc32)[C@H](O)[C@H](O)[C@H]1O | 7.98 µM | 5.94 µM |  | 8.23 µM |  | 
C[C@@H]1O[C@@H](N2C(=O)/C(=C3\Nc4ccc(Cl)cc4C3=O)c3ccccc32)[C@H](O)[C@H](O)[C@H]1O | 6.96 µM | 15.3 µM |  | 12.9 µM |  | 

Continued by falling IC50 (MCF7), values first:

IC50 (MCF7) | Structure (SMILES) | IC50 [1] | IC50 (A-427) | IC50 5637 [2] | inhibition at 12.5 µM 5637 [3] | inhibition at 12.5 µM [4]
25.8 µM | O=C1/C(=C2/C(=O)N([C@@H]3O[C@H](CO)[C@H](O)[C@H](O)[C@H]3O)c3ccccc32)Nc2ccccc21 | 41.5 µM | 13.2 µM | 24.9 µM |  | 
15.7 µM | O=C1/C(=C2/C(=O)N([C@@H]3O[C@H](CO)[C@@H](O)[C@H](O)[C@H]3O)c3ccccc32)Nc2ccccc21 | 28.9 µM | 11.8 µM | 14.4 µM |  | 
4.22 µM | O=C1/C(=C2/C(=O)N([C@@H]3O[C@H](CO)[C@@H](O)[C@H](O)[C@@H]3O)c3ccccc32)Nc2ccccc21 | 11.8 µM | 5.55 µM | 10.6 µM |  | 
0.67 µM | C[C@@H]1O[C@@H](N2C(=O)/C(=C3\Nc4ccccc4C3=O)c3ccccc32)[C@H](O)[C@H](O)[C@H]1O | > 25 µM | > 25 µM | > 25 µM | < 20% | < 20%
0.5 µM | COc1cc([C@@H]2c3cc4c(cc3[C@@H](O[C@@H]3O[C@@H]5CO[C@@H](C)O[C@H]5[C@H](O)[C@H]3O)[C@H]3COC(=O)[C@H]23)OCO4)cc(OC)c1O [ETOPOSIDE] | 0.94 µM | 0.13 µM | 0.54 µM |  | 
